Calls of active or inactive are those of the source. The rule behind the calls is not given here.
How the values were obtained:
[1] = target: D(2) dopamine receptor (Rattus norvegicus) (UniProt P61169); assay: Displacement of [3H]MSP from rat dopamine D2L receptor expressed in HEK293 cells at 1 uM after 90 mins by scintillation counting; format: cell-based
Method in brief: (§1)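 HEK293 membranes stably expressing rat D2 or human 5-HT1A, 5-HT2A or 5-HT2C receptors, used fresh. Incubated 90 min at 25 °C in 50 mM Tris pH 7.4 with about […] radioligand and 1 μM compound (DMSO or DMF stock diluted ≥1:1000). Nonspecific binding defined by (+)-butaclamol for D2, NAN-190 for 5-HT1A and mianserin for 5-HT2A/2C. PEI-GF/C filtration, scintillation count; % displacement from triplicates, 3–4 repeats.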

[2] = Dissociation constant, pKa of the compound; format: physicochemical
[3] = target: Sigma non-opioid intracellular receptor 1 (Homo sapiens) (UniProt Q99720); assay: Displacement of [3H](+)-pentazocine from human sigma 1 receptor expressed in MCF7 cells at 1 uM after 180 mins by scintillation counting; format: cell-based
Sequence of Sigma non-opioid intracellular receptor 1 (Homo sapiens) (Q99720 whole entry): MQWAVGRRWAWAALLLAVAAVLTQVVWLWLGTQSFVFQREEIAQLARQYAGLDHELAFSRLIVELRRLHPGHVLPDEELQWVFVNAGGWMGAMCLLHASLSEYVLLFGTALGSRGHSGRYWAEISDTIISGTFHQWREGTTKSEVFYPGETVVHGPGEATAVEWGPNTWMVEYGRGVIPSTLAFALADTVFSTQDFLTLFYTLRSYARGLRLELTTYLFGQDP
Method in brief: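 Membranes from MCF-7 cells stably expressing cloned human σ1 receptor, 0.01–0.05 mg/mL protein, in 50 mM Tris pH 8.0. Incubated 180 min at 37 °C with shaking with 1 nM [3H]-(+)-pentazocine and 1 μM compound; BD1063 defined nonspecific binding. Filtered on PEI-treated GF/C, washed with ice-cold buffer, scintillation counted; triplicates, 3–4 experiments.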

D(4) dopamine receptor = target: T1, D(4) dopamine receptor (Rattus norvegicus, UniProt P30729); assay: Displacement of [3H]MSP from rat dopamine D4 receptor expressed in HEK293 cells after 90 mins by scintillation counting; format: cell-based
T1 sequence (P30729 whole entry): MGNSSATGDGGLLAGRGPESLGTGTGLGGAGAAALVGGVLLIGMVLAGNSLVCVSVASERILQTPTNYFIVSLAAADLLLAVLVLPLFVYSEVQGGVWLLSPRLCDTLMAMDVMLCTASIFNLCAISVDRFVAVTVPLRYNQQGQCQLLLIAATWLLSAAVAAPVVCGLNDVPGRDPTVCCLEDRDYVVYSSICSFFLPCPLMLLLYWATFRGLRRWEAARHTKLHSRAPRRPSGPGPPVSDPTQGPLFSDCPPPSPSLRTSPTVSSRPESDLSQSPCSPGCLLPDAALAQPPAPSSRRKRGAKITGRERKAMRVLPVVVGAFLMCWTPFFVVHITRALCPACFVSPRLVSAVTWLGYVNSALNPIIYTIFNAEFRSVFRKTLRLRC
Method in brief: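 Competition binding on fresh membranes from HEK293 cells stably expressing rat D4 receptor, with about […] [3H]methylspiperone for 90 min at 25 °C in 50 mM Tris pH 7.4; (+)-butaclamol defined nonspecific binding. Filtered and scintillation counted. IC50 converted to Ki by Cheng–Prusoff; triplicates, 3–4 experiments.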

[4] = Lipophilicity, log P of the compound; format: physicochemical; details: octanol/water
[5] = target: T2, 5-hydroxytryptamine receptor 2C (Homo sapiens) (UniProt P28335); assay: Displacement of [3H]mesulergine from human 5HT2C receptor expressed in HEK293 cells at 1 uM after 90 mins by scintillation counting; format: cell-based; method in brief: as §1
T2 sequence (whole entry): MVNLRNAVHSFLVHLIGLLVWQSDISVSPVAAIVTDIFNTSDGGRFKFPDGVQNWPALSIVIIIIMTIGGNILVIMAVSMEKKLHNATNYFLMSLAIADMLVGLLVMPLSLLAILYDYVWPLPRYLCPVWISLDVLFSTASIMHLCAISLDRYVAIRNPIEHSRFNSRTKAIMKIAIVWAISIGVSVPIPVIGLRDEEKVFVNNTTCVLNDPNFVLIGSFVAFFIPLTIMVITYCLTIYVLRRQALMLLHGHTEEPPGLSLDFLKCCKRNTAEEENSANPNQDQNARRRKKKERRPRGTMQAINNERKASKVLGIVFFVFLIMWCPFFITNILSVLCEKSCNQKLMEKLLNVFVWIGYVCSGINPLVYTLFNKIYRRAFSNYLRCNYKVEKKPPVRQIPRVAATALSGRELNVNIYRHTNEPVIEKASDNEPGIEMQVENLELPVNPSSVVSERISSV

[6] = Drug level in CD1 mouse brain at 10 mg/kg, ip after 30 mins; format: ADME, organism-based; parameters: dose 10 mg/kg, route intraperitoneal; details: read-out: Drug uptake
Plasma = assay: Drug level in CD1 mouse plasma at 10 mg/kg, ip after 30 to 60 mins; format: ADME, organism-based; parameters: dose 10 mg/kg, route intraperitoneal; details: in vivo
Method in brief: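 Male CD1 mice, 25–30 g, given 10 mg/kg ip in ethanol/PEG 40/saline (10:40:50). Killed at 15–240 min. Plasma (0.2 mL) alkalinised and extracted into dichloromethane with a 1-(2-thiazolyl)piperazine internal standard, then run on gradient reversed-phase HPLC-UV at 264 nm; quantification limit about 100 ng/mL. Mean ± SD, n = 3.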

[7] = target: T3, 5-hydroxytryptamine receptor 1A (Homo sapiens) (UniProt P08908); assay: Displacement of [3H]MPPF from human 5HT1A receptor expressed in HEK293 cells at 1 uM after 90 mins by scintillation counting; format: cell-based; method in brief: as §1
T3 sequence (whole entry): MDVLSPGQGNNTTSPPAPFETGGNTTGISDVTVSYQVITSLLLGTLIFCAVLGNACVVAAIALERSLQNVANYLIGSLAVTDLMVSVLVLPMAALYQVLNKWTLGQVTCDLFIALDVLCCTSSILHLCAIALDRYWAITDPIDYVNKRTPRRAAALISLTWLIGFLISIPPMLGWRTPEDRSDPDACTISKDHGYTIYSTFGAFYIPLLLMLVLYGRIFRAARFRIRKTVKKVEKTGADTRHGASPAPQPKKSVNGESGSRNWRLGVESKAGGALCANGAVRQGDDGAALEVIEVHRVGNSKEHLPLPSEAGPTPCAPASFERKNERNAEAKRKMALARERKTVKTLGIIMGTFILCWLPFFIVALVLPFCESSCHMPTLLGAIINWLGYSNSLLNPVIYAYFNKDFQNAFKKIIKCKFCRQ

[8] = target: D(3) dopamine receptor (Homo sapiens) (UniProt P35462); assay: Displacement of [3H]MSP from human dopamine D3 receptor expressed in CHO-K1 cells at 1 uM after 90 mins by scintillation counting; format: cell-based
Sequence of D(3) dopamine receptor (Homo sapiens) (P35462 whole entry): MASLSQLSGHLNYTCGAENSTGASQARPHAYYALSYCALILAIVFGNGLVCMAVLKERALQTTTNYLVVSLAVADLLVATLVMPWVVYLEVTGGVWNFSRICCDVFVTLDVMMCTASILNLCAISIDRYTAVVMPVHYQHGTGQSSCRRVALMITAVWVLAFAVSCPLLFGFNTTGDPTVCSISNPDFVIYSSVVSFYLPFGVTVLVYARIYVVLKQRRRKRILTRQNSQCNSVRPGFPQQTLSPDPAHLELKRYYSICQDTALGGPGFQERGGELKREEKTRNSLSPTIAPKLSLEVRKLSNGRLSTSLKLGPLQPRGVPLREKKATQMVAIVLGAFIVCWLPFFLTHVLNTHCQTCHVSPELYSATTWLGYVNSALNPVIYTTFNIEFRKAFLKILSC
Method in brief: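 Frozen CHO-K1 membranes carrying human D3 receptor, incubated with about […] [3H]methylspiperone and 1 μM compound for 90 min at 25 °C in 50 mM Tris pH 7.4. Nonspecific binding defined with 5 μM 7-OH-DPAT. Filtered on PEI-treated GF/C and scintillation counted; triplicate points, experiment repeated 3–4 times.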

[9] = target: Cannabinoid receptor 1 (Rattus norvegicus) (UniProt P20272); assay: Displacement of [3H]CP55940 from CB1 receptor in rat brain at 1 uM after 180 mins by scintillation counting
Sequence of Cannabinoid receptor 1 (Rattus norvegicus) (P20272 whole entry): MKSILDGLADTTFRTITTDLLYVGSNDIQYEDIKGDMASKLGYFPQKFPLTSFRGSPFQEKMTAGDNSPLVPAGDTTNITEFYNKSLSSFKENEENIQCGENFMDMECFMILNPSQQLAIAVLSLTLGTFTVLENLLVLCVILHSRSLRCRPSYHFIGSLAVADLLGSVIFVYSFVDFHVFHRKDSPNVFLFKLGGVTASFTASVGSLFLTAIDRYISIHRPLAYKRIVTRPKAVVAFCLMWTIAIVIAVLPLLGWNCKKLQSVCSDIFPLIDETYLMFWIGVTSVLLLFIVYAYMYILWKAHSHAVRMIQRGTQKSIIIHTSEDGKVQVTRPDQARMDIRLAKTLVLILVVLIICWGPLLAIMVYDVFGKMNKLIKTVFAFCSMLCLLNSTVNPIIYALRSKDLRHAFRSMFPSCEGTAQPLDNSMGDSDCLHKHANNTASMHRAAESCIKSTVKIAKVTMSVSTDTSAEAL

[10] = target: T4, D(4) dopamine receptor (Rattus norvegicus) (UniProt P30729); assay: Agonist activity at rat dopamine D4 receptor expressed in HEK293 cells assessed as decrease in forskolin-stimulated levels of cAMP accumulation up to 10 uM; format: functional, cell-based
T4 sequence (whole entry): T1 sequence (P30729 whole entry)

[11] = Drug level in CD1 mouse plasma at 10 mg/kg, ip after 30 mins; format: ADME, organism-based; parameters: dose 10 mg/kg, route intraperitoneal; details: read-out: Drug uptake
[12] = target: 5-hydroxytryptamine receptor 2A (Homo sapiens) (UniProt P28223); assay: Displacement of [3H]MSP from human 5HT2A receptor expressed in HEK293 cells at 1 uM after 90 mins by scintillation counting; format: cell-based; method in brief: as §1
Sequence of 5-hydroxytryptamine receptor 2A (Homo sapiens) (P28223 whole entry): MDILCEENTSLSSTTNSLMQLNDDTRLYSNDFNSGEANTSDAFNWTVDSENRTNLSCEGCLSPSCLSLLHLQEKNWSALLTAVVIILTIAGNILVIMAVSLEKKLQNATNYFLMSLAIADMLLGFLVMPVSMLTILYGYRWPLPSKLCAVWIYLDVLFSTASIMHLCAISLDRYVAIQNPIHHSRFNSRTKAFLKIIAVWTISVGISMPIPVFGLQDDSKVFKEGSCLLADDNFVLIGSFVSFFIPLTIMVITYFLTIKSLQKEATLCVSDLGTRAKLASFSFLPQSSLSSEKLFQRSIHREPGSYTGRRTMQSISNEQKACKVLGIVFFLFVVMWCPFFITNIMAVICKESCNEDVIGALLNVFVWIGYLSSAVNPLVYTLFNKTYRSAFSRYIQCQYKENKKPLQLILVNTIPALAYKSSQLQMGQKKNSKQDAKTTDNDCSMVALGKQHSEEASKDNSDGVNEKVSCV

[13] = Distribution coefficient, log D of the compound at pH 7.4; format: physicochemical; details: octanol/water
[14] = Drug level in CD1 mouse plasma at 10 mg/kg, ip after 15 mins; format: ADME, organism-based; parameters: dose 10 mg/kg, route intraperitoneal; details: read-out: Drug uptake
[15] = Drug level in CD1 mouse brain at 10 mg/kg, ip after 15 mins; format: ADME, organism-based; parameters: dose 10 mg/kg, route intraperitoneal; details: read-out: Drug uptake

Sequence of D(2) dopamine receptor (Rattus norvegicus) (P61169 whole entry): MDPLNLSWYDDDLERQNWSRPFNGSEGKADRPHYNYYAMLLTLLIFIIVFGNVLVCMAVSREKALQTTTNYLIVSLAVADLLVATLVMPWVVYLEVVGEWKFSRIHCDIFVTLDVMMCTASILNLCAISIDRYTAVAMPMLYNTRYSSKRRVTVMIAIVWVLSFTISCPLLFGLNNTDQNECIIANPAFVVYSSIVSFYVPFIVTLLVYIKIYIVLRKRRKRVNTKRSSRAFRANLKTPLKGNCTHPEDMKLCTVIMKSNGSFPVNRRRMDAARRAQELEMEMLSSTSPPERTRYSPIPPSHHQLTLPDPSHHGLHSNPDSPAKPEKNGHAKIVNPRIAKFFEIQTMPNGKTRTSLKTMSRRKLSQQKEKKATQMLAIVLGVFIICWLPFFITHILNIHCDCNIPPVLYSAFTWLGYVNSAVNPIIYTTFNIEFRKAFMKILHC

Cc1ccc(N2CCN(CCNC(=O)c3ccc(F)cc3)CC2)cc1
Activity [1]: 29% | pKa [2]: 6.31 | Activity [3]: 21% | Ki (D(4) dopamine receptor): 2.64 nM

N#Cc1ccc(N2CCN(CCNC(=O)c3ccc(F)cc3)CC2)cc1
Activity [1]: 0% | pKa [2]: 6.43 | Activity [3]: 4.6% | logP [4]: 3.07 | Ki (D(4) dopamine receptor): 32.7 nM

COc1cccc(C(=O)NCCN2CCN(c3ncccc3C#N)CC2)c1
Activity [5]: 3.2% | Activity [1]: 4.4% | concentration at 0.5 h [6]: 140 ng/g | Drug uptake (Plasma): 0.1 µg/mL | pKa [2]: 6.71 | Activity [7]: 9.3% | Activity [8]: 5.1% | Activity [9]: 6.5% | Activity [10]: Active | Activity [3]: 8.3% | concentration at 0.5 h [11]: 0.37 µg/mL | logP [4]: 2.55 | Activity [12]: 24% | Ki (D(4) dopamine receptor): 1.52 nM

COc1cccc(C(=O)NCCN2CCN(c3ccc(C)cc3)CC2)c1
pKa [2]: 6.46 | logD [13]: 2.78 | Activity [3]: 7.2%

COc1cccc(C(=O)NCCN2CCN(c3ccc(Cl)cc3)CC2)c1
Activity [1]: 7.8% | pKa [2]: 6.19 | Activity [3]: 22% | Ki (D(4) dopamine receptor): 4.97 nM

COc1cccc(C(=O)NCCN2CCN(c3ccc(C#N)cc3)CC2)c1
Activity [1]: 0% | Activity [3]: 27% | Ki (D(4) dopamine receptor): 63.9 nM

O=C(NCCN1CCN(c2noc3ccccc23)CC1)c1ccc(F)cc1
Activity [1]: 89% | pKa [2]: 6.43 | logD [13]: 3.75 | Activity [3]: 21% | logP [4]: 3.79 | Ki (D(4) dopamine receptor): 0.34 nM

N#Cc1cccnc1N1CCN(CCNC(=O)c2ccc(F)cc2)CC1
concentration at 0.25 h [14]: 0.13 µg/mL | Activity [5]: 0% | Activity [1]: 32% | Drug uptake (Plasma): < 0.1 µg/mL | pKa [2]: 6.4 | Activity [7]: 29% | Activity [8]: 7.2% | Activity [9]: 9.9% | concentration at 0.25 h [15]: 470 ng/g | Activity [10]: Active | Activity [3]: 1% | logP [4]: 2.37 | Activity [12]: 53% | Ki (D(4) dopamine receptor): 0.93 nM

COc1cccc(C(=O)NCCN2CCN(c3noc4ccccc34)CC2)c1
Activity [1]: 84% | pKa [2]: 6.24 | Activity [3]: 13% | Ki (D(4) dopamine receptor): 1.93 nM

O=C(NCCN1CCN(c2ccc(Cl)cc2)CC1)c1ccc(F)cc1
Activity [1]: 48% | pKa [2]: 6.46 | Activity [3]: 29% | logP [4]: 3.75 | Ki (D(4) dopamine receptor): 1.76 nM

COc1cccc(C(=O)NCCN2CCN(c3ccc(Cl)cn3)CC2)c1
pKa [2]: 6.45 | Activity [3]: 15% | logP [4]: 3.29

O=C(NCCN1CCN(c2ccc(Cl)cn2)CC1)c1ccc(F)cc1
Activity [1]: 43% | pKa [2]: 6.58 | Activity [3]: 33% | logP [4]: 3.42 | Ki (D(4) dopamine receptor): 2.92 nM
